Data on eight compounds can be found in ChEMBL document CHEMBL4364253, “Application of Dually Activated Michael Acceptor to the Rational Design of Reversible Covalent Inhibitor for Enterovirus 71 3C Protease” (J Med Chem, 2019).

Series [1] can be described thus: Inhibition of Enterovirus 71 E2004104-TW-CDC protease 3C (1549 to 1731 residues) expressed in Escherichia coli BL21(DE3) cells using Dacyl-KRTATVQGPSLDFE-Edans as substrate by fluorescence method. The arrangement: species or system Enterovirus A71.
Series [2] concerns Enterovirus A71. Nature of the series: Antiviral activity against Enterovirus A71 EV71/Shenzhen/120F1/09 infected in human muscular rhabdomyosarcoma cells assessed as reduction in virus-induced cell death incubated for 3 days by CCK-8 assay. The series is classed as functional, organism-based. Particulars: Enterovirus A, EV71/Shenzhen/120F1/09, 72 h.
Series [3] addresses Chymotrypsinogen A (Bos taurus) (UniProt P00766). Nature of the series: Inhibition of bovine pancreas alpha-chymotrypsin at 50 uM after 30 mins using N-Succinyl-L-phenylalanine- p-nitroanilide measured for 30 mins.
Series [4] relates to Enterovirus A71. Nature of the series: Binding affinity to Enterovirus 71 3C protease assessed as enzyme-compound covalent adduct formation via Cys147 residue by measuring ratio of peak intensity of covalently modified to unmodified protein at 10 to 20 equivalent after 1 hr by HPLC-ESI/MS analysis. In outline:
(§1)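 Recombinant EV71 3C protease (40 µM) incubated with inhibitor at 30 °C in 50 mM Tris, 150 mM NaCl, 1 mM EDTA-2Na, pH 7.0. Free inhibitor and salts removed by three ultrafiltration washes with water (10 kDa cutoff). Analysis by HPLC-ESI-Orbitrap MS with 0.1% formic acid water/acetonitrile mobile phases. Spectra deconvoluted; modification given as adduct-to-unmodified protein peak intensity ratio (I_add/I_pro).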

The test system of series [5] is Enterovirus A71. The experiment in a line: Antiviral activity against pseudotyped Enterovirus A71 infected in human muscular rhabdomyosarcoma cells treated prior to viral infection and measured after 24 hrs by luminescence method. The class given is functional, organism-based. Particulars: Enterovirus A.
Series [6] is described as follows: Reversible inhibition of Enterovirus 71 3C protease assessed as overall inhibition constant using NMA-IEALFQGPPK(DNP)FR as substrate pre-incubated for 30 mins followed by substrate addition and measured over 30 mins by fluorescence method. The arrangement: species or system Enterovirus A71.
Series [7] deals with Enterovirus A71. Nature of the series: Reversible inhibition of Enterovirus 71 3C protease assessed as recovery of enzyme activity at 10 to 20 equivalent using peptide substrate pre-incubated for 1 hr followed by dilution prior to substrate addition using ultra-filtered sample relative to control. Also on record: scale not given: the % may be the effect or the level left.
The test system of series [8] is Enterovirus A71. The experiment in a line: Reversible inhibition of Enterovirus 71 3C protease assessed as recovery of enzyme activity at 10 to 20 equivalent using peptide substrate pre-incubated for 1 hr followed by dialysis and subsequent substrate addition measured up to 72 hrs relative to control. Also on record: scale not given: the % may be the effect or the level left.

The test system of series [9] is Enterovirus A71. Nature of the series: Inhibition of Enterovirus 71 3C protease in presence of glutathione.
Series [10] has as its system Enterovirus A71. The experiment in a line: Inhibition of Enterovirus 71 3C protease in presence of ethanolamine.
The test system of series [11] is Enterovirus A71. Nature of the series: Inhibition of Enterovirus 71 3C protease in presence of lysine.
Series [12] deals with Enterovirus A71. The experiment in a line: Antiviral activity against pseudotyped FY Enterovirus A71 harboring luciferase reporter gene infected in HEK-293T cells in presence of glutathione by Bright-Glo Luciferase Assay. The class given is functional, organism-based.
For series [13], the system named is Enterovirus A71. The experiment in a line: Antiviral activity against pseudotyped FY Enterovirus A71 harboring luciferase reporter gene infected in HEK-293T cells in presence of ethanolamine by Bright-Glo Luciferase Assay. The class given is functional, organism-based.
Series [14] concerns Enterovirus A71. Nature of the series: Antiviral activity against pseudotyped FY Enterovirus A71 harboring luciferase reporter gene infected in HEK-293T cells in presence of lysine by Bright-Glo Luciferase Assay. The series is classed as functional, organism-based.
In series [15] the target is T1, Cathepsin K (Homo sapiens) (UniProt P43235).
T1 sequence (whole entry): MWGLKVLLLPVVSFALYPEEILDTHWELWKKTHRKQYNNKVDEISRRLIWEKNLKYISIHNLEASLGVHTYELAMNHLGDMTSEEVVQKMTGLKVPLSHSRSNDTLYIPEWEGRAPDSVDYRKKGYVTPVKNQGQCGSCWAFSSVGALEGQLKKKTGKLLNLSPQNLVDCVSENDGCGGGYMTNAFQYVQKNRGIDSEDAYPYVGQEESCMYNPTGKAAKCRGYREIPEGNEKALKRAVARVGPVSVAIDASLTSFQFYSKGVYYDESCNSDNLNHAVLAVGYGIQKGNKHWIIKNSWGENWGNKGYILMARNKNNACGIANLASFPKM
The experiment in a line: Inhibition of human Cathepsin K at 50 uM using Ac-LR-AFC as substrate preincubated for 10 to 15 mins followed by substrate addition and measured for 30 to 60 mins by fluorescence method relative to control.

In series [16] the target is T2, Calpain-1 catalytic subunit (Homo sapiens) (UniProt P07384).
T2 sequence (whole entry): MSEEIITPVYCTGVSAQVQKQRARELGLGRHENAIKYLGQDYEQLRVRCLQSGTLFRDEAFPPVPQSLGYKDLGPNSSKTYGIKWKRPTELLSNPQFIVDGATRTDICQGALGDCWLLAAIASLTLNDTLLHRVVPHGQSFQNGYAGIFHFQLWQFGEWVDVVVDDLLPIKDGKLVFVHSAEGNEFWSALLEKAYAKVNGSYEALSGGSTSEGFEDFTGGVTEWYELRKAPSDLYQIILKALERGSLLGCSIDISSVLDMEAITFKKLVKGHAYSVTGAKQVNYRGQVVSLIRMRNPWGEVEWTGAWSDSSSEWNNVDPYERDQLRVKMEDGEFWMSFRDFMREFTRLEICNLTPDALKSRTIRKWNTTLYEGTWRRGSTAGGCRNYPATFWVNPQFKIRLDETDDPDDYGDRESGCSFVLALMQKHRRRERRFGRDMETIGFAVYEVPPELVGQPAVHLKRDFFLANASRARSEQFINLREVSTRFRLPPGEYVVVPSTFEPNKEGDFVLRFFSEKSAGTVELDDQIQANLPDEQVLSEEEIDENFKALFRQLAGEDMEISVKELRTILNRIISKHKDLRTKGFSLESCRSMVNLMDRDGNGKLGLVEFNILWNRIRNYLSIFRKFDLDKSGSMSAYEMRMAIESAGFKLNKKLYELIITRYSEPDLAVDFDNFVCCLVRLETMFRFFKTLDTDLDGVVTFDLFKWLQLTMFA
Nature of the series: Inhibition of human Calpain1 at 50 uM using Ac-LLY-AFC as substrate preincubated for 5 mins followed by substrate addition and measured after 10 mins by fluorescence method relative to control.

The test system of series [17] is Enterovirus A71. Nature of the series: Binding affinity to Enterovirus 71 3C protease assessed as enzyme-compound covalent adduct formation via Cys147 residue after 1 hr by HPLC-ESI/MS analysis.
Series [18] relates to Enterovirus A71. The experiment in a line: Inhibition of Enterovirus 71 3C protease assessed as induction of rapid equilibrium for enzyme-inhibitor complex formation up to 1.5 uM using NMA-IEALFQGPPK(DNP)FR as substrate by fluorescence method.
Series [19] concerns Enterovirus A71. Nature of the series: Binding affinity to Enterovirus 71 3C protease assessed as enzyme-compound covalent adduct formation via Cys147 residue by measuring ratio of peak intensity of covalently modified to unmodified protein at 20 equivalent after 1 hr by HPLC-ESI/MS analysis. In outline: as §1
Series [20] has as its system Enterovirus A71. The experiment in a line: Binding affinity to Enterovirus 71 3C protease assessed as enzyme-compound covalent adduct formation via Cys147 residue by measuring ratio of peak intensity of covalently modified to unmodified protein at 10 equivalent after 30 mins by HPLC-ESI/MS analysis. The method, boiled down: as §1
Series [21] relates to Enterovirus A71. The experiment in a line: Irreversible covalent inhibition of Enterovirus 71 3C protease at 64 uM using NMA-IEALFQGPPK(DNP)FR as substrate and measured for 1 to 1.5 hrs by fluorescence method.
Series [22] has as its system Enterovirus A71. Nature of the series: Slow-binding inhibition of Enterovirus 71 3C protease up to 3 uM using NMA-IEALFQGPPK(DNP)FR as substrate by fluorescence method.
In series [23] the test system is RD. Nature of the series: Cytotoxicity against human RD cells at 100 uM after 24 hrs by WST-1 assay relative to control. The series is classed as cell-based.
In series [24] the test system is RD. Nature of the series: Cytotoxicity against human RD cells at 33 uM after 24 hrs by WST-1 assay. The series is classed as cell-based.

The source made the active and inactive calls.

In turn, `CCOC(=O)/C=C/[C@H](C[C@@H]1CCNC1=O)NC(=O)[C@@H](CC(=O)[C@@H](NC(=O)c1cc(C)on1)C(C)C)Cc1ccc(F)cc1` [RUPINTRIVIR] had an IC50 in series [1] of 1.6 µM. Also, the EC50 in the series on Enterovirus A71 [2] amounted to 0.041 µM.

Take `Cc1cc(C(=O)N[C@@H](Cc2ccc(F)cc2)C(=O)N[C@H](/C=C(\C#N)C(=O)N(C)C(=O)OC(C)(C)C)C[C@@H]2CCCNC2=O)no1`: the inhibition entry (in series [3]; in the series with Enterovirus A71 [9]) was “inactive” each time. The Ratio in the series with Enterovirus A71 [4] came out at 1.5. The compound also came in with an EC50 with Enterovirus A71 [5] of 0.051 µM. In addition, the inhibition constant Ki in [6] was determined as 0.0093 µM. Moreover, the result in the series with Enterovirus A71 [7], with Enterovirus A71 [12], with Enterovirus A71 [13] and in the series with Enterovirus A71 [14] was Active. In addition, in the series with Enterovirus A71 [8], the Activity was 30%. Moreover, the inhibition entry in the series with Enterovirus A71 [10] and in the series on Enterovirus A71 [11] was “Active” throughout. In addition, the inhibition in [15] and in series [16] was less than 50% throughout.

Consider `COC(=O)/C(C#N)=C/[C@H](C[C@@H]1CCCNC1=O)NC(=O)[C@H](Cc1ccc(F)cc1)NC(=O)c1cc(C)on1`, for which the inhibition result (in series [3]; with Enterovirus A71 [9]) was “inactive” throughout. Besides, it took 0.053 µM to reach a half-maximal effect in the series on Enterovirus A71 [5] (EC50). Moreover, the Ki in [6] was determined as 0.0094 µM. For the same compound, the outcome in the series with Enterovirus A71 [17] was inactive. For the same compound, the Activity in the series on Enterovirus A71 [7] was 65 to 85%; in the series with Enterovirus A71 [8] it was 50%. Moreover, the inhibition result in the series on Enterovirus A71 [10] and in the series with Enterovirus A71 [11] was “Active” throughout. Further, the outcome with Enterovirus A71 [12], in the series with Enterovirus A71 [13] and with Enterovirus A71 [14] was Active. In addition, the inhibition in series [15] and in [16] was less than 50% each time.

For `Cc1cc(C(=O)N[C@@H](Cc2ccc(F)cc2)C(=O)N[C@H](/C=C(\C#N)C(=O)OC(C)(C)C)C[C@@H]2CCCNC2=O)no1`, in the series on Enterovirus A71 [5], the EC50 came to 0.03 µM. Further, the Ki in series [6] worked out at 0.0067 µM. Moreover, in the series with Enterovirus A71 [17], the outcome was inactive. Further, the inhibition entry with Enterovirus A71 [18] was “Active”. For the same compound, the Activity with Enterovirus A71 [7] fell in the range of 65 to 85%.

For the compound `Cc1cc(C(=O)N[C@@H](Cc2ccc(F)cc2)C(=O)N[C@H](/C=C/C#N)C[C@@H]2CCCNC2=O)no1`, the Ratio with Enterovirus A71 [19] and with Enterovirus A71 [20] was more than 100 in each case. The same compound returned an EC50 with Enterovirus A71 [5] of 37 µM. Besides, the inhibition entry in the series on Enterovirus A71 [21] was “Active”.

In the series on Enterovirus A71 [5], `CCN(C(=O)OC(C)(C)C)C(=O)/C(C#N)=C/[C@H](C[C@@H]1CCCNC1=O)NC(=O)[C@H](Cc1ccc(F)cc1)NC(=O)c1cc(C)on1` displayed an EC50 of 0.067 µM. Besides, in series [6], the Ki was found to be 0.024 µM. Also, the inhibition entry in the series with Enterovirus A71 [22] was “Active”.

Take `Cc1cc(C(=O)N[C@@H](Cc2ccc(F)cc2)C(=O)N[C@H](/C=C(\C#N)C(=O)N(C)C)C[C@@H]2CCCNC2=O)no1`: the Ratio in the series with Enterovirus A71 [4] was determined as 1. In addition, the EC50 in the series with Enterovirus A71 [5] was 0.11 µM. Further, the Ki in [6] turned out to be 0.094 µM. Besides, in the series with Enterovirus A71 [9], the inhibition entry is “inactive”. The inhibition entry in the series on Enterovirus A71 [10] and in the series with Enterovirus A71 [11] was “Active” throughout. The result with Enterovirus A71 [12], in the series with Enterovirus A71 [13] and in the series on Enterovirus A71 [14] was Active.

For `Cc1cc(C(=O)N[C@@H](Cc2ccc(F)cc2)C(=O)N[C@H](/C=C(\C#N)c2ccc(C(F)(F)F)cc2)C[C@@H]2CCCNC2=O)no1`, a half-maximal effect with Enterovirus A71 [5] (EC50) was put at 1.4 µM. Moreover, the Activity in the series with RD [23] is 100%; in the series with RD [24], “Toxic”.
